The term inhibition denotes the percentage by which the read-out fell short of the control. What is called IC50 is the point on the concentration scale where inhibition reaches its midpoint. As a reminder, the Ki is a measure of affinity in units of concentration, obtained from inhibition or displacement. Lower therefore signals a stronger hold on the target.

Bounds are passed on as bounds.

In assay [1] the target is Replicase polyprotein 1a (Severe acute respiratory syndrome-related coronavirus) (UniProt P0C6U8). The assay can be described thus: Inhibition of SARS CoV 3C-like protease at 100 uM.
The target in the next assay is Trypsin (Homo sapiens, UniProt P07477+P07478+P35030). The assay can be described thus: Inhibition of trypsin. Format: protein assay. Put shortly:
(§1)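 HPLC-based activity assay with substrate S0120 at 400 µM. Enzyme levels: papain 4.5 µM, chymotrypsin 0.45 µM, trypsin 0.23 µM. IC50 determined from HPLC measurements.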

The next assay concerns the target T1, Papain (Carica papaya, UniProt P00784).
T1 sequence (P00784 whole entry): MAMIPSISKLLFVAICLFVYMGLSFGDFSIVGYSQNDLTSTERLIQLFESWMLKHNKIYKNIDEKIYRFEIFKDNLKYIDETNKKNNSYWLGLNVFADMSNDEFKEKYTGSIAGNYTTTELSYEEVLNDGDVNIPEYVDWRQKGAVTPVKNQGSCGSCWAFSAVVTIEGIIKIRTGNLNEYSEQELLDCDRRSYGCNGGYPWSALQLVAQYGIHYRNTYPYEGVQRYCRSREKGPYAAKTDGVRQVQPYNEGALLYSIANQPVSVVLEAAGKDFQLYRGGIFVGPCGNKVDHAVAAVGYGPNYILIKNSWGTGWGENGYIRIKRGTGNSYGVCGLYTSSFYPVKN
Kind of assay: Inhibition of papain. The gist of the method:
as §1

Assay [2] has as its target T2, Human rhinovirus A protease (Human rhinovirus sp., UniProt Q4U254).
T2 sequence (Q4U254 whole entry): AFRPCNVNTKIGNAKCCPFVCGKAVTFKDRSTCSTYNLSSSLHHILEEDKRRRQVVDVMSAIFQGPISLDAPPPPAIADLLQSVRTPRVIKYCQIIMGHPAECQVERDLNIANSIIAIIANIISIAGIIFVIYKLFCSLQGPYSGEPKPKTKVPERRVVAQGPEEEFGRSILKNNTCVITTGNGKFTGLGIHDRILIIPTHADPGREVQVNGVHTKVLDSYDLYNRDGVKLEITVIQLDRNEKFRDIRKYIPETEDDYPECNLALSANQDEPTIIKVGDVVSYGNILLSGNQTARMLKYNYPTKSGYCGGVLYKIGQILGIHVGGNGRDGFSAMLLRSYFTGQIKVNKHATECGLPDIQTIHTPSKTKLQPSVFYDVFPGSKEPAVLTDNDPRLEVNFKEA
The assay can be described thus: Inhibition of human rhinovirus 14 3C protease. Details: species or system rhinovirus B14.

For another assay, the target named is Chymotrypsinogen B (Homo sapiens, UniProt P17538). The assay can be described thus: Inhibition of chymotrypsin. Put shortly: as §1
Chain of Chymotrypsinogen B (P17538 34-164 limits assumed, other chains not shown): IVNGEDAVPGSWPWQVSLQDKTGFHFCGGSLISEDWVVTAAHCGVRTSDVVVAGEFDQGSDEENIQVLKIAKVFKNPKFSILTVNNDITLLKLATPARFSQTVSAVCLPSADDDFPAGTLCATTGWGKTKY
Chain of Chymotrypsinogen B (P17538 167-263 limits assumed, other chains not shown): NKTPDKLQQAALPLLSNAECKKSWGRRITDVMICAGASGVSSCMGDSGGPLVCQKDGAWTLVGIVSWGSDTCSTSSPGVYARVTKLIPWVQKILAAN
Another assay has as its target Replicase polyprotein 1a (Severe acute respiratory syndrome-related coronavirus, UniProt P0C6U8). Kind of assay: Inhibition of SARS CoV 3C-like protease.

Take `CCCN1C(=O)C(=O)c2cc(C(=O)O)ccc21`: the inhibition in assay [1] was below 25%.

For the compound `COC(=O)c1ccc2c(c1)C(=O)C(=O)N2Cc1ccc2ccccc2c1`, the inhibition in assay [1] was below 25%.

Turning to `NC(=O)c1ccc2c(c1)C(=O)C(=O)N2Cc1ccc2ccccc2c1`, the IC50 stood at 352 µM against Trypsin, 11 µM at Papain, 0.004 µM in assay [2] and 34 µM at Chymotrypsinogen B.

Turning to `COC(=O)c1ccc2c(c1)C(=O)C(=O)N2C`, the inhibition in assay [1] is below 25%.

For `O=C(O)c1ccc2c(c1)C(=O)C(=O)N2Cc1ccccc1`, the inhibition in assay [1] was below 25%.

On to `CN1C(=O)C(=O)c2cc(C(=O)O)ccc21`, for which the inhibition in assay [1] is below 25%.

Compound `CCCN1C(=O)C(=O)c2cc(C(=O)OC)ccc21` showed an inhibition in assay [1] below 25%.

Compound `NC(=O)c1ccc2c(c1)C(=O)C(=O)N2Cc1ccccc1` had an IC50 at Replicase polyprotein 1a of 12.5 µM.

Regarding `COC(=O)c1ccc2c(c1)C(=O)C(=O)N2Cc1ccccc1`, the inhibition in assay [1] is below 25%.

As to `CCCCN1C(=O)C(=O)c2cc(C(=O)O)ccc21`, the inhibition in assay [1] is below 25%.

For `CN1C(=O)C(=O)c2cc(I)ccc21`, the inhibition in assay [1] is below 25%.

`CCCCN1C(=O)C(=O)c2cc(C(=O)OC)ccc21` gave an inhibition in assay [1] below 25%.

In assay [1], `CCCN1C(=O)C(=O)c2cc(I)ccc21` showed an inhibition of 25%.

For `NC(=O)c1ccc2c(c1)C(=O)C(=O)N2`, in assay [1], the inhibition is below 25%.

On to `O=C1Nc2ccc(I)cc2C1=O`, for which the inhibition in assay [1] was below 25%.

In assay [1], `O=C1Nc2ccc(C(=O)O)cc2C1=O` displayed an inhibition below 25%.

For the compound `CN1C(=O)C(=O)c2cc(C(N)=O)ccc21`, on Replicase polyprotein 1a, inhibition was half-maximal at 71 µM (IC50) and the inhibition constant Ki was found to be 71 µM.

As for `O=C(O)c1ccc2c(c1)C(=O)C(=O)N2Cc1ccc2ccccc2c1`, the inhibition in assay [1] turned out to be 46%.

Regarding `O=C1C(=O)N(Cc2ccccc2)c2ccc(I)cc21`, on Replicase polyprotein 1a, the IC50 worked out at 50 µM and the affinity corresponds to a Ki of 50 µM.

Source of the values: ChEMBL document CHEMBL1148529, “Isatin compounds as noncovalent SARS coronavirus 3C-like protease inhibitors” (J Med Chem, 2006).
